Assay: Multiple ascending dose part
Assay type: in vivo, human
Summary of the method: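 Healthy men, double-blind, randomized 6 active:2 placebo per cohort. Oral test compound or placebo once daily for 14 days, each dose after a moderate-fat meal (~600 calories, ~30% from fat). An expansion cohort (24 planned) assessed GI tolerability. Monitoring covered AEs, physical exams, vital signs, ECGs, clinical labs, suicidal risk, and GI and hepatobiliary abnormalities. AEs were MedDRA 21.0-coded and summarized descriptively.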

[1] = 50 mg once daily for 14 days (N = 6)
[2] = 100 mg once daily for 14 days (N = 6)
[3] = 200 mg once daily for 14 days (N = 25; cohort 5 and expansion cohort)
[4] = 320 mg once daily for 14 days (N = 7)
[5] = Part 2, across 58 participants (GSK3640254 n = 44 or placebo n = 14)

In the case of `C=C(C)[C@@H]1CC[C@]2(NCCN3CCS(=O)(=O)CC3)CC[C@]3(C)[C@H](CC[C@@H]4[C@@]5(C)CC=C(C6=CC[C@@](CF)(C(=O)O)CC6)C(C)(C)[C@@H]5CC[C@]43C)[C@@H]12` [GSK3640254], the “Adverse event: Abdominal distension” value [1] was 0 n (%), the “Adverse event: Abdominal pain” value [1] was 1 (17) n (%) and the “Adverse event: Abnormal dreams” value [1] was 0 n (%). The “Adverse event: Agitation” value [1] was 0 n (%), the “Adverse event: Any event” value [1] was 4 (67) n (%) and the “Adverse event: Arthropod bite” value [1] was 0 n (%). For the same compound, the “Adverse event: Back pain” value [1] was 0 n (%), the “Adverse event: Catheter‐site bruise” value [1] was 0 n (%) and the “Adverse event: Catheter‐site pain” value [1] was 0 n (%). For the same compound, the “Adverse event: Constipation” value [1] was 0 n (%), the “Adverse event: Contact dermatitis” value [1] was 1 (17) n (%) and the “Adverse event: Contusion” value [1] was 1 (17) n (%). For the same compound, the “Adverse event: Disturbance in attention” value [1] was 0 n (%), the “Adverse event: Dizziness” value [1] was 1 (17) n (%) and the “Adverse event: Dry skin” value [1] was 0 n (%). The “Adverse event: Fatigue” value [1] was 2 (33) n (%), the “Adverse event: Gastrointestinal disorders” value [1] was 2 (33) n (%) and the “Adverse event: Headache” value [1] was 3 (50) n (%). The “Adverse event: Lethargy” value [1] was 0 n (%), the “Adverse event: Musculoskeletal stiffness” value [1] was 1 (17) n (%) and the “Adverse event: Nausea” value [1] was 0 n (%). For the same compound, the “Adverse event: Oropharyngeal pain” value [1] was 0 n (%), the “Adverse event: Rash” value [1] was 0 n (%) and the “Adverse event: Somnolence” value [1] was 1 (17) n (%). The “Adverse event: Vessel puncture site bruise” value [1] was 0 n (%), the “Adverse event: Abdominal distension” value [2] was 0 n (%) and the “Adverse event: Abdominal pain” value [2] was 0 n (%). For the same compound, the “Adverse event: Abnormal dreams” value [2] was 0 n (%), the “Adverse event: Agitation” value [2] was 1 (17) n (%) and the “Adverse event: Any event” value [2] was 5 (83) n (%). The “Adverse event: Arthropod bite” value [2] was 0 n (%), the “Adverse event: Back pain” value [2] was 1 (17) n (%) and the “Adverse event: Catheter‐site bruise” value [2] was 1 (17) n (%). For the same compound, the “Adverse event: Catheter‐site pain” value [2] was 0 n (%), the “Adverse event: Constipation” value [2] was 0 n (%) and the “Adverse event: Contact dermatitis” value [2] was 0 n (%). The “Adverse event: Contusion” value [2] was 1 (17) n (%), the “Adverse event: Disturbance in attention” value [2] was 0 n (%) and the “Adverse event: Dizziness” value [2] was 2 (33) n (%). For the same compound, the “Adverse event: Dry skin” value [2] was 0 n (%), the “Adverse event: Fatigue” value [2] was 1 (17) n (%) and the “Adverse event: Gastrointestinal disorders” value [2] was 0 n (%). For the same compound, the “Adverse event: Headache” value [2] was 1 (17) n (%), the “Adverse event: Lethargy” value [2] was 0 n (%) and the “Adverse event: Musculoskeletal stiffness” value [2] was 0 n (%). The “Adverse event: Nausea” value [2] was 0 n (%), the “Adverse event: Oropharyngeal pain” value [2] was 0 n (%) and the “Adverse event: Rash” value [2] was 0 n (%). The “Adverse event: Somnolence” value [2] was 0 n (%), the “Adverse event: Vessel puncture site bruise” value [2] was 0 n (%) and the “Adverse event: Abdominal distension” value [3] was 1 (4) n (%). For the same compound, the “Adverse event: Abdominal pain” value [3] was 1 (4) n (%), the “Adverse event: Abnormal dreams” value [3] was 2 (8) n (%) and the “Adverse event: Agitation” value [3] was 1 (4) n (%). The “Adverse event: Any event” value [3] was 19 (76) n (%), the “Adverse event: Arthropod bite” value [3] was 0 n (%) and the “Adverse event: Back pain” value [3] was 2 (8) n (%). For the same compound, the “Adverse event: Catheter‐site bruise” value [3] was 1 (4) n (%), the “Adverse event: Catheter‐site pain” value [3] was 0 n (%) and the “Adverse event: Constipation” value [3] was 2 (8) n (%). For the same compound, the “Adverse event: Contact dermatitis” value [3] was 7 (28) n (%), the “Adverse event: Contusion” value [3] was 3 (12) n (%) and the “Adverse event: Disturbance in attention” value [3] was 1 (4) n (%). For the same compound, the “Adverse event: Dizziness” value [3] was 2 (8) n (%), the “Adverse event: Dry skin” value [3] was 0 n (%) and the “Adverse event: Fatigue” value [3] was 1 (4) n (%). For the same compound, the “Adverse event: Gastrointestinal disorders” value [3] was 6 (24) n (%), the “Adverse event: Headache” value [3] was 3 (12) n (%) and the “Adverse event: Lethargy” value [3] was 1 (4) n (%). For the same compound, the “Adverse event: Musculoskeletal stiffness” value [3] was 1 (4) n (%), the “Adverse event: Nausea” value [3] was 1 (4) n (%) and the “Adverse event: Oropharyngeal pain” value [3] was 1 (4) n (%). The “Adverse event: Rash” value [3] was 1 (4) n (%), the “Adverse event: Somnolence” value [3] was 0 n (%) and the “Adverse event: Vessel puncture site bruise” value [3] was 1 (4) n (%). For the same compound, the “Adverse event: Abdominal distension” value [4] was 0 n (%), the “Adverse event: Abdominal pain” value [4] was 0 n (%) and the “Adverse event: Abnormal dreams” value [4] was 0 n (%). The “Adverse event: Agitation” value [4] was 0 n (%), the “Adverse event: Any event” value [4] was 6 (86) n (%) and the “Adverse event: Arthropod bite” value [4] was 2 (29) n (%). The “Adverse event: Back pain” value [4] was 0 n (%), the “Adverse event: Catheter‐site bruise” value [4] was 0 n (%) and the “Adverse event: Catheter‐site pain” value [4] was 1 (14) n (%). For the same compound, the “Adverse event: Constipation” value [4] was 0 n (%), the “Adverse event: Contact dermatitis” value [4] was 0 n (%) and the “Adverse event: Contusion” value [4] was 0 n (%). For the same compound, the “Adverse event: Disturbance in attention” value [4] was 0 n (%), the “Adverse event: Dizziness” value [4] was 1 (14) n (%) and the “Adverse event: Dry skin” value [4] was 1 (14) n (%). For the same compound, the “Adverse event: Fatigue” value [4] was 0 n (%), the “Adverse event: Gastrointestinal disorders” value [4] was 2 (29) n (%) and the “Adverse event: Headache” value [4] was 2 (29) n (%). For the same compound, the “Adverse event: Lethargy” value [4] was 1 (14) n (%), the “Adverse event: Musculoskeletal stiffness” value [4] was 0 n (%) and the “Adverse event: Nausea” value [4] was 1 (14) n (%). For the same compound, the “Adverse event: Oropharyngeal pain” value [4] was 1 (14) n (%), the “Adverse event: Rash” value [4] was 0 n (%) and the “Adverse event: Somnolence” value [4] was 1 (14) n (%). The “Adverse event: Vessel puncture site bruise” value [4] was 0 n (%), the participants reporting palpitations (Part 2, 200‐mg + expansion cohort, one participant, mild, unrelated to study drug) was 2% and the “most common AEs: contact dermatitis” value [5] was 13.8%. For the same compound, the “most common AEs: dizziness” value [5] was 12.1%, the “most common AEs: headache” value [5] was 25.9% and the “participants discontinued because of grade 1 maculopapular rash” value (expansion cohort, one participant) was 2%.

Reference: PMC7670640 (Pharmacology Research & Perspectives, 2020)
